In data set [1] the test system is Plasmodium falciparum. The data set is described as follows: Antiplasmodial activity against chloroquine-resistant ring stage Plasmodium falciparum W2 infected in human red blood cells after 48 hrs. The conditions noted are these: W2, 48 h. It is filed as functional, organism-based.
Data set [2] relates to Plasmodium falciparum. The data set is described as follows: Antiplasmodial activity against chloroquine-sensitive ring stage Plasmodium falciparum 3D7 infected in human red blood cells after 48 hrs. It is filed as functional, organism-based. The conditions noted are these: 3D7, 48 h.
For data set [3], the system named is Plasmodium falciparum. Kind of data set: Antiplasmodial activity against chloroquine and pyrimethamine-resistant ring stage Plasmodium falciparum V1/S infected in human red blood cells after 48 hrs. In kind it is functional, organism-based.
The subject of data set [4] is Plasmodium falciparum. The data set is described as follows: Antiplasmodial activity against chloroquine-sensitive, mefloquine-resistant ring stage Plasmodium falciparum D6 infected in human red blood cells after 48 hrs. In kind it is functional, organism-based. The following applies: D6, 48 h.
Data set [5] is described as follows: Selectivity index, ratio of IC50 for african green monkey Vero cells to IC50 for chloroquine-resistant ring stage Plasmodium falciparum W2. The following applies: read-out: Ratio IC50. In kind it is toxicity, cell-based. An outline of the steps: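 Vero IC50 divided by W2 IC50. Vero: 15000 cells/well adhered overnight, then log dilutions from 30 mg/mL DMSO stock for 48 h. MTT 0.5 mg/mL final for 2 h at 37 C, formazan dissolved in 95% ethanol, A570 read against DMSO vehicle as 100% viability. W2: 48 h YOYO-1 flow-cytometric growth assay in human erythrocytes.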

In data set [6] the test system is Plasmodium falciparum. Kind of data set: Resistance index, ratio of IC50 for chloroquine-resistant ring stage Plasmodium falciparum W2 to IC50 for chloroquine-sensitive ring stage Plasmodium falciparum 3D7. It is filed as functional. An outline of the steps:
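W2 IC50 divided by 3D7 IC50. Both were measured by 48 h YOYO-1 flow-cytometric growth assay on sorbitol-synchronised 1% ring-stage cultures in human erythrocytes at 37 C under 3% O2.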

For a further data set, the system named is Heme. Kind of data set: Binding affinity to heme by UV-visible titration. An outline of the steps: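 Hematin monomer (FPIX-OH, 10 μM) in pH 5.5 HEPES-buffered 40% DMSO v/v at 25 C, titrated with ligand from 100 μM solution until above hematin concentration. Stirred 1 min per addition; spectra 230–500 nm, Soret change at 402 nm. Absorbance dilution-corrected, nonlinear fit for Kd; Kass calculated from Kd.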

For a further data set, the system named is Nucleic Acid. Kind of data set: Binding affinity to s(GATCCTAGGATC)2-DNA by fluorescence spectroscopy. In kind it is nucleic-acid assay. An outline of the steps:
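Buffer 0.01 M phosphate pH 7.4, 0.1 M NaCl, 25.0 C, 1 cm quartz cuvettes. Fluorescence: excitation 339 nm, emission 450–500 nm. Dilution-corrected intensity change fitted to single-site binding for Kd; Kass taken as 1/Kd.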

A short description of data set [7]: Inhibition of Plasmodium falciparum falcipain 2.

Molecules are shown by their SMILES. pIC50: −log10 of the molar value.

Usually pIC50 stands for the IC50 on a negative log10 scale, so that one unit is a factor of ten. Regarding `C[n+]1c2ccccc2c(Nc2ccc(N3CCCCC3)cc2)c2[nH]c3ccccc3c21.[Cl-]`, the pIC50 is 6.34 in the data set with Plasmodium falciparum [1]; 6.43 in the data set on Plasmodium falciparum [2]; 6.75 in the data set on Plasmodium falciparum [3]; 6.54 with Plasmodium falciparum [4]; 5.09 in [7]. The selectivity ratio in data set [5] was found to be 11. In the data set on Plasmodium falciparum [6], the “Ratio IC50” value worked out at 2.6. Further, the results for the Ka in the data set with Heme and with Nucleic Acid were 0.21 ×10⁶ /M and 3.4 ×10⁶ /M, respectively.

For `CN(C)CCNc1c2ccccc2[n+](C)c2c1[nH]c1ccccc12.[Cl-]`, the pIC50 in the data set on Plasmodium falciparum [2] is 7.21; in the data set on Plasmodium falciparum [3], 7.07; with Plasmodium falciparum [4] it was 7.18; in [7], less than 4.30. Further, in data set [5], the selectivity ratio was found to be 111. Moreover, the “Ratio IC50” value in the data set with Plasmodium falciparum [6] worked out at 0.8. For the same compound, the figures for the Ka in the data set on Heme and with Nucleic Acid were 0.12 ×10⁶ /M and 3.1 ×10⁶ /M, respectively.

As to `C[n+]1c2cc(Cl)ccc2c(NC2CCNCC2)c2[nH]c3ccccc3c21.[Cl-]`, the negative-log IC50 (pIC50) in the data set with Plasmodium falciparum [1] is 7.35; in the data set with Plasmodium falciparum [2] it was 7.19; with Plasmodium falciparum [3], 7.28; with Plasmodium falciparum [4] it was 7.15; in data set [7], 5.25. Also, the selectivity ratio in data set [5] was 98. The “Ratio IC50” value with Plasmodium falciparum [6] was 0.9. In addition, the Ka is 0.18 ×10⁶ /M in the data set on Heme and 4.5 ×10⁶ /M in the data set on Nucleic Acid.

On to `CCN(CC)CCNc1c2ccccc2[n+](C)c2c1[nH]c1ccccc12.[Cl-]`, for which the pIC50 in the data set with Plasmodium falciparum [2] was 6.89; with Plasmodium falciparum [3] it was 7.14; with Plasmodium falciparum [4], 7.15; in data set [7] it was less than 4.30. Besides, the selectivity ratio in [5] came to 34. Further, the “Ratio IC50” value in the data set on Plasmodium falciparum [6] was found to be 1.2. Moreover, the Ka came to 0.41 ×10⁶ /M with Heme and 1.14 ×10⁶ /M with Nucleic Acid.

`CC(C)NCCCNc1c2ccccc2[n+](C)c2c1[nH]c1ccccc12.[Cl-]`: the negative logarithm of the IC50 (pIC50) in the data set with Plasmodium falciparum [2] is 7.58; with Plasmodium falciparum [3], 7.55; in the data set on Plasmodium falciparum [4] it was 7.47; in data set [7], less than 4.60. The selectivity ratio in data set [5] worked out at 125. Besides, the “Ratio IC50” value in the data set with Plasmodium falciparum [6] is given as 0.8. Also, the Ka in the data set on Heme is 0.2 ×10⁶ /M; in the data set on Nucleic Acid, 5 ×10⁶ /M.

Turning to `CCN(CC)CCCNc1c2ccccc2[n+](C)c2c1[nH]c1ccccc12.[Cl-]`, the pIC50 in the data set with Plasmodium falciparum [2] is 7.70; in the data set on Plasmodium falciparum [3], 7.54. Also, in data set [5], the selectivity ratio turned out to be 78. In the data set on Plasmodium falciparum [6], the “Ratio IC50” value is on record as 1.1. Moreover, the Ka is 0.127 ×10⁶ /M in the data set with Heme and 9.1 ×10⁶ /M in the data set on Nucleic Acid.

For the compound `C[n+]1c2ccccc2c(Nc2cccnc2)c2[nH]c3ccccc3c21.[Cl-]`, the pIC50 with Plasmodium falciparum [1] was 6.74; with Plasmodium falciparum [2], 6.61; in the data set on Plasmodium falciparum [3] it was 6.55; in the data set with Plasmodium falciparum [4], 6.78; in data set [7] it was 5.03. The selectivity ratio in data set [5] turned out to be 14. Moreover, in the data set with Plasmodium falciparum [6], the “Ratio IC50” value is listed as 0.6. Further, the figures for the Ka in the data set on Heme and in the data set with Nucleic Acid were 0.17 ×10⁶ /M and 1 ×10⁶ /M, respectively.

For the compound `C[n+]1c2ccccc2c(NC2CCN(Cc3ccccc3)CC2)c2[nH]c3ccccc3c21.[Cl-]`, the negative-log IC50 (pIC50) in the data set on Plasmodium falciparum [1] was 6.97; with Plasmodium falciparum [2], 7.25; in the data set on Plasmodium falciparum [3], 7.23; with Plasmodium falciparum [4], 7.07; in data set [7], 4.89. Besides, the selectivity ratio in data set [5] was found to be 21. For the same compound, the “Ratio IC50” value in the data set with Plasmodium falciparum [6] turned out to be 1.8. In addition, the Ka in the data set on Heme was found to be 0.125 ×10⁶ /M; in the data set with Nucleic Acid it was 0.68 ×10⁶ /M.

Take `CCN(CC)Cc1ccc(Nc2c3ccccc3[n+](C)c3c2[nH]c2ccccc23)cc1O.[Cl-]`: the pIC50 in the data set on Plasmodium falciparum [1] is 7.28; in the data set with Plasmodium falciparum [2] it was 7.25; in the data set on Plasmodium falciparum [3], 7.82; in the data set on Plasmodium falciparum [4], 7.62; in data set [7] it was 4.82. The selectivity ratio in [5] is 17. The “Ratio IC50” value with Plasmodium falciparum [6] was determined as 3.5. Further, the Ka in the data set with Heme was 0.075 ×10⁶ /M; in the data set with Nucleic Acid it was 0.8 ×10⁶ /M.

`C[n+]1c2ccccc2c(Nc2ccccc2)c2[nH]c3ccccc3c21.[Cl-]`: the negative-log IC50 (pIC50) in the data set on Plasmodium falciparum [1] is 6.58; in the data set with Plasmodium falciparum [2], 6.54; in the data set on Plasmodium falciparum [3] it was 6.89; in the data set on Plasmodium falciparum [4], 6.81; in data set [7], 4.85. The selectivity ratio in [5] is 2. The “Ratio IC50” value with Plasmodium falciparum [6] was found to be 0.2. Besides, the Ka stood at 0.155 ×10⁶ /M in the data set with Heme and 0.51 ×10⁶ /M with Nucleic Acid.

Values taken from ChEMBL document CHEMBL1671820, “Incorporation of basic side chains into cryptolepine scaffold: structure-antimalarial activity relationships and mechanistic studies” (J Med Chem, 2011).
